# This is a sample that favours compounds with a hit; in the whole collection about 5% have one here.
# XBP1 UPR activ: activators of adaptive XBP1 UPR arm, primary screen, cell-based, CHO-XBP1 luciferase reporter, luminescence, uHTS; IRE1-XBP1 UPR activation; percent of tunicamycin response, DMSO as zero; activation, % at 20 µM; 330,000 compounds, 0.33% hits;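 active means versus positive control, 20 µM dose yields 30% or more activation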;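 further: 100% = tunicamycin at 10 µg/mL and 0% = DMSO only wells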
#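 Material: CHO cell line with stable XBP1 luciferase reporter; buffer or medium: F12 medium containing 10% fetal bovine serum; compound: single point, 20 µM final compound, 1% DMSO; incubation: 6 h treatment, 37 °C; measured by: glow luminescence from Steady-Glo reagent; evaluation: activation, % of tunicamycin; control set: tunicamycin high, DMSO low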
# CSC inhib: cancer stem cell viability inhibitors, primary screen, luminescence; cancer stem cell-like cells viability; inhibition, % at 7.5 µM; 300,000 compounds, 1.1% hits; in the data active means inhibition above about 75%; inconclusive means no clear call, values can overlap the other calls; tested in HMLE shEcad cells
# T cruzi repl: inhibitors of intracellular T. cruzi growth, primary screen, luminescence, NIH3T3 host cells; T. cruzi beta-gal in NIH3T3, 90 h; inhibition, % (test concentration not listed); 300,000 compounds, 1.4% hits; AID 1885, 2009;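 active means mean inhibition across valid replicates above about 55%, limit read from the data; inconclusive means mean below that limit but half or more replicates reach it; inactive means mean below it, under half of replicates reach it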;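 further: signal also drops with host cell toxicity which is not excluded here; 0% = plate median of DMSO wells and 100% = zero luminescence signal; higher percent means less beta-gal luminescence so fewer parasites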
#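 Material: NIH/3T3 host cells with β-galactosidase reporter T. cruzi; Input: 5,000 host fibroblasts per well; Medium: DMEM, 2% fetal bovine serum; Compound: 50 nL DMSO compound solution per well; Schedule: 3 h host attachment, then at least 90 h co-culture; Detection: luminescent β-galactosidase signal after 60 min lysis.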
# UPR CHOP act: activators of apoptotic CHOP UPR arm, primary screen, cell-based, CHO-CHOP luciferase reporter, luminescence, uHTS | AID 449763, 2010 | 330,000 compounds, 0.34% hits | UPR activation; percent of tunicamycin response over DMSO baseline | activation, % at 10 µM;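 active means at 10 µM dose, activation of 40% or more, normalized to positive control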;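 further: 100% = tunicamycin at 10 µg/mL and 0% = DMSO alone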
#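 measured by = luciferase luminescence | assay system = CHO-CHOP cells, stable luciferase reporter of PERK-eIF2a-CHOP signalling | amount = 500 reporter cells seeded per well | timing = 6 h compound exposure at 37 °C after overnight seeding | controls = positive tunicamycin 10 µg/mL, negative DMSO alone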
# Beta apoptosis: inhibitors of cytokine-induced beta cell apoptosis, primary screen, luminescence; 300,000 compounds, 0.8% hits; protection from apoptosis, % (concentration not given with the values); INS-1E cytokine-induced death, ATP luminescence, 48 h; percent of positive-control rescue, neutral wells zero;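 active means Every replicate reaches about 75%, or at least half do and their mean reaches it too, limit read from the data; inconclusive means At least half of replicates reach the limit but their mean does not; inactive means Under half of replicates reach the limit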;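 further: 0% = cytokine-treated negative control wells and 100% = positive control rescue; higher means more ATP so stronger rescue from cytokine killing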
# Mdm2-MdmX inh: inhibitors of human Mdm2-MdmX association, primary screen, cell-based, luminescence, split luciferase, SaOS-2, uHTS | Protein Mdm4 (Homo sapiens) + E3 ubiquitin-protein ligase Mdm2 (Homo sapiens), … | SaOS-2 split-luciferase Mdm2/MdmX complementation | 330,000 compounds, 3% hits | inhibition, % at 8 µM | AID 485346, 2010;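 active means inhibition of at least 50% at 8 µM in the primary screen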
# Target sequence (O15151 whole entry, looked up): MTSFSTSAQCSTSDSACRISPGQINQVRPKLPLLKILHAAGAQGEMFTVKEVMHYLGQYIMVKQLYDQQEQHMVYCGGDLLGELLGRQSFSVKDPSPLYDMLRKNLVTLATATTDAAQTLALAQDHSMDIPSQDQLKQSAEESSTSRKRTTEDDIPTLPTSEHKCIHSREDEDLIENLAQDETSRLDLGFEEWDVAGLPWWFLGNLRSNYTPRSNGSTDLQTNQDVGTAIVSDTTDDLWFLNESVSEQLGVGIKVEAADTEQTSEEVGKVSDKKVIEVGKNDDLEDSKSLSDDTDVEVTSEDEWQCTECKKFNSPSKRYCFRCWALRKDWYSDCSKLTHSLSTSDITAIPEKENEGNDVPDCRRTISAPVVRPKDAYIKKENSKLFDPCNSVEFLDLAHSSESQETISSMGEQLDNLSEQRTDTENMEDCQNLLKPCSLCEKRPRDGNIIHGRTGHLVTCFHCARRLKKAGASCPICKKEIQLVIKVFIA
# Target sequence (Q00987 whole entry, looked up): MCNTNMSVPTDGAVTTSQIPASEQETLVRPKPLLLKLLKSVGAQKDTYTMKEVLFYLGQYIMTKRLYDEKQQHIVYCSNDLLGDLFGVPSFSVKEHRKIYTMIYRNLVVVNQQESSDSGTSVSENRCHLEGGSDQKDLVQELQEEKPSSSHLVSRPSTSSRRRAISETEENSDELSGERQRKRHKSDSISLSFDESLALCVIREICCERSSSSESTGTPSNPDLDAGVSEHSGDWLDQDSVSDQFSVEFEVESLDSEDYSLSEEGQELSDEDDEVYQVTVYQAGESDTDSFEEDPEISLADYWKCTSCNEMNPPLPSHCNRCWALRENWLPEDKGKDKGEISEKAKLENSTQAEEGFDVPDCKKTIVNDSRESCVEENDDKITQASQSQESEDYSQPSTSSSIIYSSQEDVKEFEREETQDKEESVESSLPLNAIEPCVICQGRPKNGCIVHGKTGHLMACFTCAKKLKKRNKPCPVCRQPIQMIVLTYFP
# Mdm2-MdmX conf: Mdm2-MdmX complex disruptors, retested hits, confirmation, luminescence, single concentration. shares compounds with Mdm2-MdmX inh. Mdm2-MdmX binding, luminescent assay. inhibition, % at 8 µM. 10,000 compounds, 55% hits; in the data active means inhibition above about 40%
# FLuc counter: full-length luciferase signal inhibition, confirmation, counter-screen for Mdm2/MdmX interaction inhibitor project, cell-based, single concentration, SaOS-2; inhibition, % at 8 µM; SaOS-2 full-length luciferase counterscreen, luminescence; shares compounds with Mdm2-MdmX inh; 6,200 compounds, 77% hits; AID 504607, 2011;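 active means mean inhibition at 8 µM reaching about 37%, which flags the compound as non-specific, limit read from the data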;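 further: p53-null SaOS-2 cells with luciferase driven by a doxycycline-inducible promoter; compound on cells about two nights before reading with doxycycline added after day one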
# * marks the source's active call; other numbers are inactive results; ? = inconclusive; · = no result given; + = active, no number.
SMILES,XBP1 UPR activ,CSC inhib,T cruzi repl,UPR CHOP act,Beta apoptosis,Mdm2-MdmX inh,Mdm2-MdmX conf,FLuc counter
N=c1c2c(-c3ccccc3)c(-c3ccccc3)n(Cc3ccccc3)c2ncn1CCO,3,8,57*,5,8,73*,65*,40*
CC(=O)Nc1cccc(NC(=O)CSc2nc(C3CC3)nc3ccccc23)c1,8,·,-16,0,22,72*,58*,44*
CC(C)Oc1ccc2c(=O)c(-c3ccccc3)coc2c1,-7,3,12,2,7,-269,·,·
CC(C)OC(=O)n1c(=S)oc2ccccc21,-4,-2,-5,-2,9,0,·,·
O=C(CNC(c1ccccc1)c1ccccc1)Nc1ccccc1-c1ccccc1,1,39,24,1,4,7,·,·
S=C(Nc1ccccc1)Nc1nc2ccccc2n1CCOc1ccc(Cl)cc1,1,+,-29,0,53,84*,41*,68*
Cc1cccc(NC(=O)c2nc[nH]c2C(=O)NCCCCCNC(=O)OC(C)(C)C)c1,0,4,·,4,12,32,·,·
O=C(NC1CC1)C1=C[C@H](c2csc3ccccc23)C[C@H](OCCCCO)O1,0,-19,7,0,-1,28,·,·
O=C(Nc1ccc(F)c(Cl)c1)Nc1csc2ccccc12,-2,77*,26,13,83*,94*,58*,35
Cc1cc(NC(=O)CSc2nnnn2-c2ccc(C)c(Cl)c2)no1,1,-21,6,0,-2,-3,·,·
COC1(OC)C(/C=C/c2ccc(Cl)cc2)C(C#N)(C#N)C1(OC)OC (stereo not drawn),-5,-13,-6,1,-17,88*,57*,23
CS(=O)(=O)c1ccc(C(=O)Nc2nc(-c3ccco3)c(-c3ccco3)s2)cc1,-1,·,·,0,·,14,·,·
O=C(CSc1ccc2ccccc2n1)NCCCN1CCCC1=O,-1,-21,·,-1,0,14,·,·
CN(c1ccccc1)c1nc(-n2ccnc2)nc(-n2ccnc2)n1,5,1,26,-1,-2,0,·,·
CC1CCc2nc3ccccc3c(C(=O)OCC(=O)NC3CCS(=O)(=O)C3)c2C1 (stereo not drawn),-1,-12,15,1,1,28,·,·
COc1ccc2c(-c3ccc(S(N)(=O)=O)cc3)c(-c3ccc(S(C)(=O)=O)cc3)sc2c1,-2,·,·,3,·,67*,14,·
Cc1cc(C)n(-c2nc(-n3nc(C)cc3C)c3c4c(sc3n2)COC(C)(C)C4)n1,2,-14,21,1,1,32,·,·
Cn1c(=O)[nH]c(=O)c2c1nc(N/N=C/c1ccncc1)n2Cc1ccc(Cl)cc1,5,-8,5,2,3,67*,15,·
O=C(CNc1ccccc1)N/N=C/c1c(O)ccc2ccccc12,-1,57,11,-4,84*,84*,79*,27
CCCC(O)(CCC)C(=O)NN(C(=O)CCl)c1ccccc1,2,7,17,-1,21,58*,23,·
CN(C)c1ccc2c(c1)OC(N)=C(C#N)C2c1cccc(F)c1 (stereo not drawn),8,·,-2,-1,32,65*,62*,97*
COc1ccccc1NS(=O)(=O)c1cc2c3c(c1)CCN3C(=O)CC2,-2,-6,3,-1,1,-3,·,·
O=C(CCc1ccccc1)NCC(c1ccco1)N1CCc2ccccc21 (stereo not drawn),5,6,6,2,8,53*,76*,66*
CSc1ccc(S(=O)(=O)N2c3ccccc3CC2C)cc1 (stereo not drawn),-1,39,17,3,6,53*,54*,65*
O=c1cnc2ccccc2n1Cc1ccc(Br)cc1,1,-11,4,7,6,30,·,·
SMILES,XBP1 UPR activ,CSC inhib,T cruzi repl,UPR CHOP act,Beta apoptosis,Mdm2-MdmX inh,Mdm2-MdmX conf,FLuc counter
CN=C(C[N+](=O)[O-])NCCSCc1ccc(CN(C)C)o1,-1,·,·,-1,·,24,·,·
CC(=O)Oc1c(S(=O)(=O)c2ccc(C)cc2)c(C)nn1C(C)(C)C,-2,14,7,1,-7,43,·,·
Cc1ccc(-c2cc(C(=O)N3CCN(c4ccccc4O)CC3)c3ccccc3n2)cc1,-1,22,25,6,6,57*,32,·
Cc1ccc(C)c(N2CCN(c3ncccc3[N+](=O)[O-])CC2)c1,-3,26,13,-1,4,73*,23,·
C=CCNC(=S)NS(=O)(=O)c1cccs1,-3,16,-6,-3,-4,21,·,·
NS(=O)(=O)c1ccc(NC(=O)COC(=O)C2CC(=O)N(Cc3ccccc3)C2)cc1 (stereo not drawn),-2,-7,-3,0,-3,-1,·,·
O=C(NCC(c1ccco1)N1CCCC1)c1cc2ccccc2s1 (stereo not drawn),-2,2,·,1,-4,-33,·,·
CCOc1ccccc1C1c2[nH]c3ccccc3c2C[C@H]2C(=O)N(C3CCN(Cc4ccccc4)CC3)CC(=O)N12 (stereo partly drawn),-5,8,62*,9,7,62*,51*,67*
O=C(Nc1cc2c3c(c1)CC(=O)N3CCC2)c1ccc(Br)o1,-3,-2,-9,0,-1,-4,·,·
CC(C)[C@H]1C(=O)Nc2ccccc2N1C(=O)N[C@@H](Cc1ccccc1)C(=O)N[C@@H](Cc1ccccc1)C(=O)O,2,5,-10,0,-3,23,·,·
COc1ccccc1/C=C/C(=O)c1c2c(c(C)[nH]c1=O)CCCC2,-1,·,-12,2,-16,85*,99*,56*

# Assay outcomes as filed in PubChem.
